ChEMBL document CHEMBL1137710, “Synthesis and in vitro antitumor activity of new quinoxaline derivatives” (2009)

Legend:
Type in all cases: functional
NCI-H460 = experiment: Anticancer activity against human NCI-H460 cells assessed as cell growth at 100 uM after 48 hrs by sulforhodamine B assay; details: NCI-H460, 48 h, read-out: Activity
MCF7 [1] = experiment: Anticancer activity against human MCF7 cells assessed as cell growth at 100 uM after 48 hrs by sulforhodamine B assay; details: MCF7, 48 h, read-out: Activity
SF-268 [2] = experiment: Anticancer activity against human SF268 cells assessed as cell growth at 100 uM after 48 hrs by sulforhodamine B assay; details: SF-268, 48 h, read-out: Activity
[3] = Growth inhibition of human […] cells after 48 hrs by sulforhodamine B assay
Outline: (§1)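 NCI 60-human-tumor-cell-line panel, with compounds tested over a 5-log dose range. Values are taken from dose-response curves as log10 molar concentrations: GI50 is 50% net growth inhibition, TGI is total growth inhibition, and LC50 is 50% net cell death.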

SR = experiment: Growth inhibition of human SR cells after 48 hrs by sulforhodamine B assay
Outline: (§2)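 Run in the NCI 60-human-tumour-cell-line panel, tested over a 5-log dose range. Dose–response curves gave three values per cell line, each as a log10 molar concentration: GI50 (50% inhibition of net cell growth), TGI (total inhibition of net growth) and LC50 (50% net cell death). The mean graph midpoint is the arithmetic mean over all lines, with insensitive lines entered at the highest concentration tested.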

A549 = experiment: Growth inhibition of human A549 cells after 48 hrs by sulforhodamine B assay; details: A549, 48 h; outline: as §1
NCI-H23 = experiment: Growth inhibition of human NCI-H23 cells after 48 hrs by sulforhodamine B assay; details: NCI-H23, 48 h; outline: as §1
NCI-H322M = experiment: Growth inhibition of human NCI-H322M cells after 48 hrs by sulforhodamine B assay; outline: as §1
COLO 205 = experiment: Growth inhibition of human COLO205 cells after 48 hrs by sulforhodamine B assay; details: COLO 205, 48 h; outline: as §1
HCT-116 = experiment: Growth inhibition of human HCT116 cells after 48 hrs by sulforhodamine B assay; details: HCT-116, 48 h; outline: as §1
SW-620 = experiment: Growth inhibition of human SW620 cells after 48 hrs by sulforhodamine B assay; details: SW-620, 48 h; outline: as §2
SF-268 [4] = experiment: Growth inhibition of human SF268 cells after 48 hrs by sulforhodamine B assay; details: SF-268, 48 h; outline: as §1
SF-295 = experiment: Growth inhibition of human SF295 cells after 48 hrs by sulforhodamine B assay; details: SF-295, 48 h; outline: as §1
SNB-19 = experiment: Growth inhibition of human SNB19 cells after 48 hrs by sulforhodamine B assay; details: SNB-19, 48 h; outline: as §2
U-251 = experiment: Growth inhibition of human U251 cells after 48 hrs by sulforhodamine B assay; details: U-251, 48 h; outline: as §2
LOX IMVI = experiment: Growth inhibition of human LOXIMVI cells after 48 hrs by sulforhodamine B assay; outline: as §1
SK-MEL-2 = experiment: Growth inhibition of human SK-MEL-2 cells after 48 hrs by sulforhodamine B assay; details: SK-MEL-2, 48 h; outline: as §1
SK-MEL-28 = experiment: Growth inhibition of human SK-MEL-28 cells after 48 hrs by sulforhodamine B assay; details: SK-MEL-28, 48 h; outline: as §1
SK-MEL-5 = experiment: Growth inhibition of human SK-MEL-5 cells after 48 hrs by sulforhodamine B assay; details: SK-MEL-5, 48 h; outline: as §1
UACC-257 = experiment: Growth inhibition of human UACC257 cells after 48 hrs by sulforhodamine B assay; details: UACC-257, 48 h; outline: as §2
IGROV-1 = experiment: Growth inhibition of human IGROV1 cells after 48 hrs by sulforhodamine B assay; details: IGROV-1, 48 h; outline: as §1
OVCAR-5 = experiment: Growth inhibition of human OVCAR5 cells after 48 hrs by sulforhodamine B assay; details: OVCAR-5, 48 h; outline: as §1
OVCAR-8 = experiment: Growth inhibition of human OVCAR8 cells after 48 hrs by sulforhodamine B assay; details: OVCAR-8, 48 h; outline: as §1
RXF 393 = experiment: Growth inhibition of human RXF393 cells after 48 hrs by sulforhodamine B assay; details: RXF 393, 48 h; outline: as §1
PC-3 = experiment: Growth inhibition of human PC3 cells after 48 hrs by sulforhodamine B assay; details: PC-3, 48 h; outline: as §1
DU-145 = experiment: Growth inhibition of human DU145 cells after 48 hrs by sulforhodamine B assay; details: DU-145, 48 h; outline: as §1
[5] = Growth inhibition of human Hs 578T cells after 48 hrs by sulforhodamine B assay; outline: as §1
MDA-MB-435 = experiment: Growth inhibition of human MDA-MB-435 cells after 48 hrs by sulforhodamine B assay; details: MDA-MB-435, 48 h; outline: as §1
MCF7 [6] = experiment: Growth inhibition of human MCF7 cells after 48 hrs by sulforhodamine B assay; details: MCF7, 48 h; outline: as §1
[7] = read-out: pLC50 (the source's name) (converted)

Compound: Nc1cc(N)c2nc(-c3ccccc3)c(Sc3ccc(Cl)c(Cl)c3)nc2c1
- growth at 100 µM (NCI-H460): 0%
- growth at 100 µM (MCF7 [1]): 12%
- growth at 100 µM (SF-268 [2]): 11%
- GI50 [3]: 3.8 µM
- LC50 [3]: > 100 µM
- TGI ([3]; read-out: pTGI (converted)): 31.6 µM
- GI50 (SR): 4.68 µM
- LC50 (concentration giving 50% net cell death) (SR): > 100 µM
- TGI (SR; read-out: pTGI (converted)): 35.5 µM
- GI50 (A549): 13.5 µM
- LC50 (A549): > 100 µM
- TGI (A549; read-out: pTGI (converted)): 52.5 µM
- GI50 (NCI-H23): 12.6 µM
- LC50 (50% net cell kill concentration) (NCI-H23): 95.5 µM
- TGI (NCI-H23; read-out: pTGI (converted)): 34.7 µM
- GI50 (NCI-H322M): 7.08 µM
- LC50 (NCI-H322M): > 100 µM
- TGI (NCI-H322M; read-out: pTGI (converted)): 35.5 µM
- GI50 (COLO 205): 10.7 µM
- LC50 (50% net cell kill) (COLO 205): > 100 µM
- TGI (COLO 205; read-out: pTGI (converted)): 33.9 µM
- GI50 (HCT-116): 9.33 µM
- LC50 (concentration causing 50% net cell death) (HCT-116): > 100 µM
- TGI (HCT-116; read-out: pTGI (converted)): 47.9 µM
- GI50 (SW-620): 20.9 µM
- CC50 (SW-620; [7]): > 100 µM
- TGI (SW-620; read-out: pTGI (converted)): 83.2 µM
- GI50 (SF-268 [4]): 13.8 µM
- LC50 (SF-268 [4]): > 100 µM
- TGI (SF-268 [4]; read-out: pTGI (converted)): 51.3 µM
- GI50 (SF-295): 17.8 µM
- LC50 (50% net cell kill) (SF-295): > 100 µM
- TGI (SF-295; read-out: pTGI (converted)): 60.3 µM
- GI50 (SNB-19): 17 µM
- LC50 (SNB-19): > 100 µM
- TGI (SNB-19; read-out: pTGI (converted)): 57.5 µM
- GI50 (U-251): 10.2 µM
- LC50 (50% net cell kill) (U-251): > 100 µM
- TGI (U-251; read-out: pTGI (converted)): > 100 µM
- GI50 (LOX IMVI): 7.41 µM
- LC50 (LOX IMVI): 72.4 µM
- TGI (LOX IMVI; read-out: pTGI (converted)): 24.5 µM
- GI50 (SK-MEL-2): 6.17 µM
- CC50 (SK-MEL-2; [7]): > 100 µM
- TGI (SK-MEL-2; read-out: pTGI (converted)): 30.9 µM
- GI50 (SK-MEL-28): 13.8 µM
- CC50 (SK-MEL-28; [7]): > 100 µM
- TGI (SK-MEL-28; read-out: pTGI (converted)): 57.5 µM
- GI50 (SK-MEL-5): 21.4 µM
- CC50 (SK-MEL-5; [7]): > 100 µM
- TGI (SK-MEL-5; read-out: pTGI (converted)): 95.5 µM
- GI50 (UACC-257): 17.8 µM
- CC50 (UACC-257; [7]): > 100 µM
- TGI (UACC-257; read-out: pTGI (converted)): 58.9 µM
- GI50 (IGROV-1): 2.95 µM
- CC50 (IGROV-1; [7]): > 100 µM
- TGI (IGROV-1; read-out: pTGI (converted)): 27.5 µM
- GI50 (OVCAR-5): 38.9 µM
- CC50 (OVCAR-5; [7]): 91.2 µM
- TGI (OVCAR-5; read-out: pTGI (converted)): 58.9 µM
- GI50 (OVCAR-8): 24.5 µM
- CC50 (OVCAR-8; [7]): > 100 µM
- TGI (OVCAR-8; read-out: pTGI (converted)): > 100 µM
- GI50 (RXF 393): 12.3 µM
- CC50 (RXF 393; [7]): 60.3 µM
- TGI (RXF 393; read-out: pTGI (converted)): 26.9 µM
- GI50 (PC-3): 3.47 µM
- CC50 (PC-3; [7]): > 100 µM
- TGI (PC-3; read-out: pTGI (converted)): 15.5 µM
- GI50 (DU-145): 1.51 µM
- CC50 (DU-145; [7]): 9.77 µM
- TGI (DU-145; read-out: pTGI (converted)): 3.8 µM
- GI50 [5]: 30.2 µM
- CC50 [5, 7]: > 100 µM
- TGI ([5]; read-out: pTGI (converted)): > 100 µM
- GI50 (MDA-MB-435): 18.2 µM
- CC50 (MDA-MB-435; [7]): > 100 µM
- TGI (MDA-MB-435; read-out: pTGI (converted)): 60.3 µM
- GI50 (MCF7 [6]): 5.25 µM
- CC50 (MCF7 [6]; [7]): > 100 µM
- TGI (MCF7 [6]; read-out: pTGI (converted)): 38 µM
